The values that follow come from ChEMBL document CHEMBL3259774, “Antimycobacterial activity of chiral aminoalcohols with camphane scaffold” (Eur J Med Chem, 2014).

Assay [1] concerns Mycobacterium tuberculosis. As to the kind of experiment: Antimycobacterial activity against Mycobacterium tuberculosis H37Rv assessed as growth inhibition after 45 days. Type of assay: functional. The method, boiled down:
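Canetti proportion method on Löwenstein–Jensen egg medium. Each compound was added as a sterile DMSO suspension/solution before coagulation (30 min at 85 °C) and tested at five concentrations. Tubes were inoculated with 10⁵ cells/ml and incubated 45 days at 37 °C. Colony counts were expressed as percent of drug-free control. MIC is the lowest concentration giving complete inhibition (0% growth).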

Another assay concerns HEK-293T. The experiment in a line: Cytotoxicity against HEK293T cells after 72 hrs by MTT assay. The assay is classed as cell-based. As to conditions: Homo sapiens. The method, boiled down:
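HEK 293T cells grown in RPMI-1640 with 10% heat-inactivated foetal calf serum and 2 mM L-glutamine, 37 °C, 5% CO2. Cells seeded at […] cells/ml, grown 24 h, then exposed 72 h to compounds serially diluted from fresh DMSO stocks (final DMSO ≤0.5%), ≥8 wells per concentration. MTT added for 4 h at 37 °C, formazan dissolved in 5% HCOOH/2-propanol, read at 580 nm. Survival expressed as % of untreated control; IC50 from sigmoidal curve fit.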

One may read the MIC as the least concentration at which growth counts as inhibited. For orientation: IC50 means the point on the concentration scale where inhibition reaches its midpoint. A lower IC50 goes with greater potency in that assay.

In brackets after ≈: the same amount, converted by molar mass. Where a name gives a salt, the structure may show the parent alone. Bounds are passed on as bounds.

On to `CC1(C)[C@@H]2CC[C@@]1([C@H](O)CN1CCN(c3ccccc3)CC1)C(=O)C2`, for which the MIC in assay [1] stood at 14.6 µM (≈ 5 µg/mL).

On to `CC1(C)[C@@H]2CC[C@@]1([C@@H](O)CN1CCN(c3ccc(F)cc3)CC1)C(=O)C2`, for which the MIC in assay [1] is 0.28 µM (≈ 0.101 µg/mL). The compound also had a concentration for half-maximal inhibition (IC50) in the assay on HEK-293T of 82.2 µM.

Regarding `CC(C)N(C[C@@H](O)[C@]12CC[C@H](CC1=O)C2(C)C)C(C)C`, the minimum inhibitory concentration (MIC) in assay [1] came out at 10.7 µM (≈ 3 µg/mL).

Turning to `CC1(C)[C@@H]2CC[C@@]1([C@H](O)CN1CCN(c3ccc(F)cc3)CC1)C(=O)C2`, the MIC in assay [1] was determined as 0.28 µM (≈ 0.101 µg/mL). In the assay on HEK-293T, this compound displayed an IC50 of 65.1 µM.

For the compound `CC1(C)[C@@H]2CC[C@@]1([C@@H](O)CN1CCOCC1)C(=O)C2`, the MIC in assay [1] was 0.37 µM (≈ 0.0989 µg/mL). Besides, in the assay with HEK-293T, the IC50 is greater than 200 µM.

For the compound `CC1(C)[C@@H]2CC[C@@]1([C@H](O)CN1CCN(c3ccc(Cl)cc3)CC1)C(=O)C2`, the minimum inhibitory concentration (MIC) in assay [1] was determined as 0.27 µM (≈ 0.102 µg/mL). In the assay on HEK-293T, this compound yielded an IC50 of 9.2 µM.

In the case of `CC1(C)[C@@H]2CC[C@@]1([C@@H](O)CN1CCCC1)C(=O)C2`, the minimal inhibitory concentration (MIC) in assay [1] stood at 19.9 µM (≈ 5 µg/mL).

With `CC1(C)[C@@H]2CC[C@@]1([C@@H](O)CN1CCCCC1)C(=O)C2`, the MIC in assay [1] was 0.38 µM (≈ 0.101 µg/mL). This compound displayed an IC50 in the assay on HEK-293T of 143 µM.

As for `CC1CCN(C[C@H](O)[C@]23CC[C@H](CC2=O)C3(C)C)CC1`, in assay [1], the minimal inhibitory concentration (MIC) came out at 0.72 µM (≈ 0.201 µg/mL). In the assay on HEK-293T, this compound gave an IC50 of 158 µM.

`CC1(C)[C@@H]2CC[C@@]1([C@@H](O)CN1CCN(c3ccccc3F)CC1)C(=O)C2`: the minimum inhibitory concentration (MIC) in assay [1] amounted to 0.28 µM (≈ 0.101 µg/mL). In the assay with HEK-293T, this compound displayed a half-inhibitory concentration (IC50) of 129 µM.

As for `CC1(C)[C@@H]2CC[C@@]1([C@@H](O)CN1CCN(c3ccccc3)CC1)C(=O)C2`, the MIC in assay [1] is 14.6 µM (≈ 5 µg/mL).

As to `CC1(C)[C@@H]2CC[C@@]1([C@@H](O)CN1CCSCC1)C(=O)C2`, the MIC in assay [1] came out at 17.6 µM (≈ 5 µg/mL).

Consider `CC(C)N(C[C@H](O)[C@]12CC[C@H](CC1=O)C2(C)C)C(C)C`, for which the MIC in assay [1] stood at 0.37 µM (≈ 0.104 µg/mL). In the assay with HEK-293T, this compound displayed a concentration for half-maximal inhibition (IC50) of 166 µM.

As to `CN1CCN(C[C@@H](O)[C@]23CC[C@H](CC2=O)C3(C)C)CC1`, in assay [1], the MIC came out at 17.8 µM (≈ 5 µg/mL).

For the compound `CC[C@@H](CO)NCCN[C@@H](CC)CO` [ETHAMBUTOL HYDROCHLORIDE], the MIC in assay [1] was found to be 7.22 µM.

For `CN1CCN(C[C@H](O)[C@]23CC[C@H](CC2=O)C3(C)C)CC1`, the MIC in assay [1] came out at 17.8 µM (≈ 5 µg/mL).

`CC1(C)[C@@H]2CC[C@@]1([C@H](O)CN1CCCCC1)C(=O)C2`: the minimum inhibitory concentration (MIC) in assay [1] amounted to 18.8 µM (≈ 5 µg/mL).

With `CC1CCN(C[C@@H](O)[C@]23CC[C@H](CC2=O)C3(C)C)CC1`, in assay [1], the MIC came out at 0.36 µM (≈ 0.101 µg/mL). This compound also came in with an IC50 in the assay on HEK-293T of 169 µM.

For `CC1(C)[C@@H]2CC[C@@]1([C@H](O)CN1CCSCC1)C(=O)C2`, the minimum inhibitory concentration (MIC) in assay [1] was determined as 17.6 µM (≈ 5 µg/mL).

For `CC1(C)[C@@H]2CC[C@@]1([C@H](O)CN1CCN(c3ccccc3F)CC1)C(=O)C2`, in assay [1], the MIC came out at 0.28 µM (≈ 0.101 µg/mL). The compound also displayed an IC50 in the assay on HEK-293T of 120 µM.

As for `CC1(C)[C@@H]2CC[C@@]1([C@@H](O)CN1CCN(c3ccc(Cl)cc3)CC1)C(=O)C2`, in assay [1], the MIC was 7.96 µM (≈ 3 µg/mL). This compound also came in with an IC50 in the assay on HEK-293T of 8.6 µM.

`CC1(C)[C@@H]2CC[C@@]1([C@H](O)CN1CCOCC1)C(=O)C2`: the MIC in assay [1] is 18.7 µM (≈ 5 µg/mL).
